# Experimental data pooled from the literature.
# Compare with care: the assays were run in different laboratories.
# Observed: microbial growth
SMILES,organism,test,system,conditions,MIC
O=C(O)c1cn(C2CC2)c2cc(N3CCNCC3)c(F)cc2c1=O,Micrococcus luteus,broth dilution,,24 h,0.57 µM
O=C1NC(=S)N/C1=C\c1ccc(-c2ccc(N(c3ccccc3)c3ccccc3)cc2)cc1,Micrococcus luteus,broth dilution,ATCC10240,,62.5 µg/mL
CNC(=O)c1ccc2c(c1)NC(=O)/C2=C(\Nc1cccc(CN(C)C)c1)c1ccccc1,Staphylococcus aureus,,NCTC8325,,> 30 µM
O=C(O)CN1C(=O)/C(=C/c2ccc(-c3ccc(N(c4ccccc4)c4ccccc4)cc3)c3ccccc23)NC1=S,Micrococcus luteus,broth dilution,ATCC10240,,> 1000 µg/mL
O=c1[nH]c(NCc2ccc(Cl)c(Cl)c2)nc2ncn(CCCCCN3CCOCC3)c12,Lactobacillus acidophilus,agar dilution,,48 h,2 µg/mL
O=C1NC(=S)N/C1=C\c1c2ccccc2c(-c2ccc(N(c3ccccc3)c3ccccc3)cc2)c2ccccc12,Micrococcus luteus,broth dilution,ATCC10240,,> 1000 µg/mL
CCc1cc(Nc2cc(=O)n(CCCCO)c(=O)[nH]2)ccc1C,Lactobacillus acidophilus,agar dilution,,48 h,32 µg/mL
CNC(=O)c1cc(Sc2ccc(NC(=O)Nc3ccc(Cl)c(C(F)(F)F)c3)cc2)ccn1,Staphylococcus aureus,,NCTC8325,24 h,1 µM
O=C1NC(=S)S/C1=C\c1c2ccccc2c(-c2ccc(N(c3ccccc3)c3ccccc3)cc2)c2ccccc12,Micrococcus luteus,broth dilution,ATCC10240,,> 1000 µg/mL
CC1=NN(CNC(=O)c2ccccc2)C(=O)C1=NNn1c(-c2ccccc2)nc2ccccc2c1=O,Micrococcus luteus,broth dilution,,24 h,51.9 µM
CC1(C)S[C@@H]2[C@H](NC(=O)[C@H](N)c3ccccc3)C(=O)N2[C@H]1C(=O)O,Bifidobacterium longum,broth dilution,ATCCBAA999,,0.25 µg/mL
CC1COc2c(N3CCN(C)CC3)c(F)cc3c(=O)c(C(=O)O)cn1c23 (centres unmarked),Staphylococcus aureus,,NCTC8325,,0.5 to 2 µM
CC1=NN(CNc2ccc(O)cc2)C(=O)C1=NNn1c(-c2ccccc2)nc2ccccc2c1=O,Micrococcus luteus,broth dilution,,24 h,53.5 µM
CNC(=O)c1ccc(C)c(-n2c(C)cc(OCc3ccc(F)cc3F)c(Br)c2=O)c1,Staphylococcus aureus,,NCTC8325,,> 30 µM
O=C(O)c1cn(C2CC2)c2cc(N3CCNCC3)c(F)cc2c1=O,Micrococcus luteus,broth dilution,ATCC10240,,0.98 µg/mL
C#CCCCCC(=O)NC(C)C,Staphylococcus aureus,,NCTC8325,,> 100 µM
O=C1NN=C(N=Cc2ccc(O)cc2O)C1=NNn1c(-c2ccccc2)nc2ccccc2c1=O,Micrococcus luteus,broth dilution,,24 h,53.5 µM
